Assay results taken from PubChem BioAssay AID588487 (The Scripps Research Institute Molecular Screening Center, 2011).
Active and inactive are the calls of the source.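 How the source made its calls: active means inhibition of at least 50% against any of four protein arginine deiminase enzymes; inactive means the rest.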

How the values were obtained:
Test in all cases: PAD1-4 inhibition by competitive ABPP, late-stage follow-up, orthogonal assay for PAD4 inhibitor project, biochemical, fluorescence, gel-based ABPP, HTS hits (AID 588487)
[1] = biological target: Protein-arginine deiminase type-1 (Homo sapiens) (UniProt Q9ULC6); conditions: recombinant PAD1-4, gel-based ABPP, RFA probe fluorescence; PAD1; at 10 µM; stronger effect = higher value
Procedure, shortened: (§1)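 Assay system: recombinant PAD1, PAD2, PAD3 or PAD4 / Probe or stimulus: RFA fluorescent probe at 1 µM / Doses: single compound dose of 10 µM, DMSO vehicle / Timing: 15 min compound pre-incubation plus 30 min probe step, 37 °C / Technique: in-gel fluorescence scan of probe-labeled PAD band after SDS-PAGE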

[2] = biological target: Protein-arginine deiminase type-2 (Homo sapiens) (UniProt Q9Y2J8); conditions: recombinant PAD1-4, gel-based ABPP, RFA probe fluorescence; PAD2; at 10 µM; stronger effect = higher value
Procedure, shortened: as §1

[3] = biological target: Protein-arginine deiminase type-3 (Homo sapiens) (UniProt Q9ULW8); conditions: recombinant PAD1-4, gel-based ABPP, RFA probe fluorescence; PAD3; at 10 µM; stronger effect = higher value
Procedure, shortened: as §1

[4] = biological target: Protein-arginine deiminase type-4 (Homo sapiens) (UniProt Q9UM07); conditions: recombinant PAD1-4, gel-based ABPP, RFA probe fluorescence; PAD4; at 10 µM; stronger effect = higher value
Procedure, shortened: as §1

Chain of Protein-arginine deiminase type-3 (Homo sapiens) (Q9ULW8 whole entry, looked up): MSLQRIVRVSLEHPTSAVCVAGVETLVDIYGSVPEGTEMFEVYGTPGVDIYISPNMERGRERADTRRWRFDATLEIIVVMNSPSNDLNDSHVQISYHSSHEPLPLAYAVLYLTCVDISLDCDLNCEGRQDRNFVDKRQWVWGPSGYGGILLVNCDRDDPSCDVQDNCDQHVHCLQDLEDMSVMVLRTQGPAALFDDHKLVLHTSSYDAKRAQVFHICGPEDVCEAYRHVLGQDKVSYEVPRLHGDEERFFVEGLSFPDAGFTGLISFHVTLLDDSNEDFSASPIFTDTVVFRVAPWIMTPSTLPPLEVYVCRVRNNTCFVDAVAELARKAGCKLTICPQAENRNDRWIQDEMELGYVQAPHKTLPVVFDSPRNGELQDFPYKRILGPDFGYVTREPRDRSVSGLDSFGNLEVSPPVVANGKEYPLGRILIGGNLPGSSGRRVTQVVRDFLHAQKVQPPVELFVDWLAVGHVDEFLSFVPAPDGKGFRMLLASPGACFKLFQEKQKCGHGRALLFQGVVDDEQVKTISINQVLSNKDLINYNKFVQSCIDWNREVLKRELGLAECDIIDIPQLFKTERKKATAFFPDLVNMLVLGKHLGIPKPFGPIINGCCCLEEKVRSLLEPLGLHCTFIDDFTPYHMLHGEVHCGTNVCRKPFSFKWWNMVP
Chain of Protein-arginine deiminase type-1 (Homo sapiens) (Q9ULC6 whole entry, looked up): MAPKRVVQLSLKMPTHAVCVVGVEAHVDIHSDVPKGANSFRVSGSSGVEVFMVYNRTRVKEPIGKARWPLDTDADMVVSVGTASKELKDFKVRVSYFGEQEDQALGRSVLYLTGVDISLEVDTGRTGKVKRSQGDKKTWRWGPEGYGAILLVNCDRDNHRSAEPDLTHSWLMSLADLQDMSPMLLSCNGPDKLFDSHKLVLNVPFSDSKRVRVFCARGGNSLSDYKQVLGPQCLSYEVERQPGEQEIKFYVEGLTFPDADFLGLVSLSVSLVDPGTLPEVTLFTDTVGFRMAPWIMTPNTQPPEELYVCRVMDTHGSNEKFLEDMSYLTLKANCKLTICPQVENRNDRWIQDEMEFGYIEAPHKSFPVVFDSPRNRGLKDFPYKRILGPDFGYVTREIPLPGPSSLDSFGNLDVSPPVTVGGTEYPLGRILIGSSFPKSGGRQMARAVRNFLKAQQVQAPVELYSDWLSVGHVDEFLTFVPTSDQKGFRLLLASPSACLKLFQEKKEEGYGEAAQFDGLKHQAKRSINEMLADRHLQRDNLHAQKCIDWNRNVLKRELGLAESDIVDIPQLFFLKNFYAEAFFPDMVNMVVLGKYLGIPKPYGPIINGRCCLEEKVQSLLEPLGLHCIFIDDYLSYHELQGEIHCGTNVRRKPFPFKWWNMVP
Chain of Protein-arginine deiminase type-4 (Homo sapiens) (Q9UM07 whole entry, looked up): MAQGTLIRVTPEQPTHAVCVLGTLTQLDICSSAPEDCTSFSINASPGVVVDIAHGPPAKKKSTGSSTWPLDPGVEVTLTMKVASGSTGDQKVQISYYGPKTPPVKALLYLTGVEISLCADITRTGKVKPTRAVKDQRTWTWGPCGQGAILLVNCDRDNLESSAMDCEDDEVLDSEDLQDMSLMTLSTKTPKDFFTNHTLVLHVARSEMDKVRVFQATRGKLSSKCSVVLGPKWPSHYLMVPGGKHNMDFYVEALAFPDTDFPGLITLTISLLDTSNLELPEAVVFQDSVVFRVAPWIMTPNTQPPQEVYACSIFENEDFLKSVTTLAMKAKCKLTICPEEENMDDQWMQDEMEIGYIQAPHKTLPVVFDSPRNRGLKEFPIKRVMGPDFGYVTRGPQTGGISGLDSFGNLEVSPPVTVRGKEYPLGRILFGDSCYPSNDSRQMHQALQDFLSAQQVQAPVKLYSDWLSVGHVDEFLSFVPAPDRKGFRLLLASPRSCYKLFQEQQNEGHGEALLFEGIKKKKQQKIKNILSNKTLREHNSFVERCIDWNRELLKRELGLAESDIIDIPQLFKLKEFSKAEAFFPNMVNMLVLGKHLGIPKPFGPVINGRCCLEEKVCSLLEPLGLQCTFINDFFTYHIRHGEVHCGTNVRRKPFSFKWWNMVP
Chain of Protein-arginine deiminase type-2 (Homo sapiens) (Q9Y2J8 whole entry, looked up): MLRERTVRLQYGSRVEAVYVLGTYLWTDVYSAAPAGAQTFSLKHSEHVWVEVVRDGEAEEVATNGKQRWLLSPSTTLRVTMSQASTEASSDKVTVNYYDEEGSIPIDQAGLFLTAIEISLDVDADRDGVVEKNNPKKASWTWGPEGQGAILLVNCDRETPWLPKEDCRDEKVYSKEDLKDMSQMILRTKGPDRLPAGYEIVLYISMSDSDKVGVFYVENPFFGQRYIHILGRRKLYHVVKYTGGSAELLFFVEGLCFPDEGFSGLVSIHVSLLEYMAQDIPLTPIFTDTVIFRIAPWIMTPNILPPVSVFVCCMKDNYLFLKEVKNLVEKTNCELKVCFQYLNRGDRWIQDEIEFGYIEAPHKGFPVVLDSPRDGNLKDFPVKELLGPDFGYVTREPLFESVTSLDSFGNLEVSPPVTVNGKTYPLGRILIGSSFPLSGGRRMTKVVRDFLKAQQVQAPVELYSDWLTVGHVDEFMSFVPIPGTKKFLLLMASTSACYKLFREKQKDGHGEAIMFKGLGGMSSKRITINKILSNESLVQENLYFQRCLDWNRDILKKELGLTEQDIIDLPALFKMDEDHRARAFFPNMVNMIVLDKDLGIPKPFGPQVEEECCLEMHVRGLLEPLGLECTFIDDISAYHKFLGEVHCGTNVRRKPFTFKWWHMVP

SMILES | inhibition [1] | inhibition [2] | inhibition [3] | inhibition [4]
Cc1cc(C)c(C)c(S(=O)(=O)N2CCC(C(=O)N3CCCC3)CC2)c1C | -32% (inactive) | -43% (inactive) | 22% (inactive) | 39% (inactive)
O=C(O)c1[nH]c2ccccc2c1-c1ccccc1 | 17% (inactive) | 14% (inactive) | 10% (inactive) | 40% (inactive)
O=c1cc(-c2ccc(Cl)cc2)[nH][nH]1 | 33% (inactive) | 62% | -44% (inactive) | 41% (inactive)
Cc1ccc(-c2nc3sc(C#N)c(N)n3c(=O)c2C#N)cc1 | 32% (inactive) | 16% (inactive) | 31% (inactive) | 38% (inactive)
COCc1cc(C)nc(SCC(=O)Nc2ccc3c(c2)n(C)c(=O)n3C)c1C#N | 15% (inactive) | 31% (inactive) | -43% (inactive) | 38% (inactive)
Cc1ccc(C2CC(=O)Oc3cc(O)ccc32)cc1 (configuration not stated) | 40% (inactive) | -2% (inactive) | 43% (inactive) | -30% (inactive)
Cc1c(NC(=O)CSc2nccn2C)c(=O)n(-c2ccccc2)n1C | 46% (inactive) | 35% (inactive) | -7% (inactive) | 66%
Cn1c(N)c(C(=O)COC(=O)COc2ccc(Br)cc2)c(=O)n(C)c1=O | 16% (inactive) | 51% | 19% (inactive) | 20% (inactive)
Cc1ccc(C2=NN=C(NC(=O)CSc3nncn3C)SC2)cc1 | 16% (inactive) | 1% (inactive) | 32% (inactive) | 26% (inactive)
Cc1c(C(=O)N2CCCCC2)c(S(=O)(=O)N2CCN(c3ccc(Cl)cc3)CC2)c(C)n1C | -25% (inactive) | 6% (inactive) | 26% (inactive) | 67%
O=c1cc(-c2ccc(Cl)c(Cl)c2)[nH][nH]1 | 27% (inactive) | 51% | 41% (inactive) | 42% (inactive)
Cc1ccc(CNC(=O)c2ccc(C)c(S(=O)(=O)N3CCCCC3)c2)cc1 | 21% (inactive) | 67% | 31% (inactive) | 19% (inactive)
COC(=O)c1cc(C)nc(Sc2ccccc2N)n1 | 23% (inactive) | 8% (inactive) | 60% | -61% (inactive)

Second part, the compound after the results:

inhibition [1] | inhibition [2] | inhibition [3] | inhibition [4] | SMILES
22% (inactive) | 18% (inactive) | -37% (inactive) | 31% (inactive) | COc1ccc(OC)c(C2C(C#N)=C(N)Oc3c2c(C)nn3-c2ccc(C)cc2)c1 (configuration not stated)
38% (inactive) | 17% (inactive) | -3% (inactive) | 18% (inactive) | COc1cc(NC2c3ccccc3C(=O)N2Cc2ccccc2Cl)cc(OC)c1 (configuration not stated)
16% (inactive) | -45% (inactive) | 24% (inactive) | -51% (inactive) | O=C(O)CCC(=O)c1ccc(-c2ccccc2)cc1
13% (inactive) | 46% (inactive) | -7% (inactive) | 65% | CN(C)CCN(Cc1ccccc1)c1ccccn1
6% (inactive) | -6% (inactive) | 20% (inactive) | 51% | O=c1cc(-c2ccc(Br)cc2)[nH][nH]1
43% (inactive) | 62% | -20% (inactive) | 51% | Cc1cc(-c2nnc(SCC(=O)Nc3ccc(F)c(F)c3)n2N)n[nH]1
13% (inactive) | 21% (inactive) | 49% (inactive) | 55% | COc1ccc(C2C(C#N)=C(N)N(N(C)C)C3=C2C(=O)CCC3)cc1 (configuration not stated)
47% (inactive) | 29% (inactive) | 3% (inactive) | 32% (inactive) | N#CCCn1[nH]c(-c2ccccc2)cc1=O
-47% (inactive) | 92% | 48% (inactive) | -5% (inactive) | COc1cccc(/C=C2/CN(C)CC3=C2OC(N)=C(C#N)C3c2cccc(OC)c2)c1 (configuration not stated)
58% | 19% (inactive) | 39% (inactive) | -7% (inactive) | CC(=O)N(Cc1cc(=O)[nH]c2ccccc12)c1cccc(C)c1
45% (inactive) | 25% (inactive) | 15% (inactive) | 52% | CCOc1c(Br)cc(/C=C2\C(=O)N(CCC#N)N=C2C)cc1OC
60% | 50% | 32% (inactive) | 17% (inactive) | CCN(CC)c1cccc(OC2=NS(=O)(=O)c3ccccc32)c1
-33% (inactive) | 50% | 42% (inactive) | 1% (inactive) | Cc1oc2c(C)c(O)ccc2c(=O)c1-c1ccc2ccccc2n1
-42% (inactive) | -27% (inactive) | 15% (inactive) | 59% | O=C(NC1CCCCC1)C(c1cccs1)N(CCCN1CCOCC1)C(=O)c1ccc(-c2ccccc2)[nH]1 (configuration not stated)
-20% (inactive) | 63% | 6% (inactive) | 93% | CCN(CC)S(=O)(=O)c1ccc(N=NC2=C(O)CCCC2=O)cc1
42% (inactive) | 25% (inactive) | 32% (inactive) | 9% (inactive) | CC(=O)C1=C(c2ccccc2)N(C(C)=O)n2c(C)nnc2S1
18% (inactive) | 14% (inactive) | 21% (inactive) | 31% (inactive) | c1ccc(CCn2c3ccccc3c3nnc(SCc4ccc5nonc5c4)nc32)cc1
-8% (inactive) | 26% (inactive) | 11% (inactive) | 31% (inactive) | CCOc1ccccc1C(=O)NCC(=O)NCCCc1ccccc1
-10% (inactive) | 25% (inactive) | 3% (inactive) | 42% (inactive) | O=C(COc1ccccc1F)N1CCN(S(=O)(=O)/C=C/c2ccccc2)CC1
46% (inactive) | 38% (inactive) | 38% (inactive) | 22% (inactive) | Cc1nonc1OC(C)CNc1ccc([N+](=O)[O-])cc1 (configuration not stated)
